Broadly, the IC50 is the concentration that gives 50% inhibition.

Results on seven compounds are retold here after ChEMBL document CHEMBL1914299, “Synthesis and antitumor activity of β-carboline 3-(substituted-carbohydrazide) derivatives” (Bioorg Med Chem, 2011).

Series [1] concerns Mus musculus. Kind of series: Antitumor activity against mouse Ehrlich Ascitic tumor xenografted in BALB/c mouse assessed as reduction of tumor volume in paw at 10 mg/kg, ip administered every 3 days for 15 days measured on day 9 by plethysmograph analysis. Format: functional, organism-based. On the set-up: dose 10 mg/kg.
In the next series the test system is NCI-H460. Kind of series: Antitumor activity against human NCI-H460 cells by SRB colorimetric assay. Type of series: functional, cell-based. The gist of the method:
(§1)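 NCI sulforhodamine B colorimetric growth assay in 96-well plates. Each compound tested at four concentrations in 10-fold dilutions. Doxorubicin as positive control. IC50 taken from concentration–response curves as the concentration giving 50% reduction in cell growth versus untreated control cells.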
On the technique in general: In SRB staining, fixed cells bind dye roughly in proportion to their protein.

In another series the test system is OVCAR. Kind of series: Antitumor activity against human OVCAR cells by SRB colorimetric assay. Type of series: functional, cell-based. Summed up: as §1
For the next series, the system named is K562. Briefly: Antitumor activity against human K562 cells by SRB colorimetric assay. Format: functional, cell-based. Summed up: as §1
The test system of another series is 786-0. Kind of series: Antitumor activity against human 786-0 cells by SRB colorimetric assay. Type of series: functional, cell-based. Summed up: as §1
Series [2] is described as follows: Antitumor activity against human PCO3 cells by SRB colorimetric assay. Format: functional, cell-based. Summed up:
as §1

For another series, the system named is MCF7. Kind of series: Antitumor activity against human MCF7 cells by SRB colorimetric assay. Format: functional, cell-based. Summed up:
as §1

The subject of another series is HT-29. Kind of series: Antitumor activity against human HT-29 cells by SRB colorimetric assay. Format: functional, cell-based. Summed up: as §1
The next series relates to UACC-62. Kind of series: Antitumor activity against human UACC62 cells by SRB colorimetric assay. Format: functional, cell-based. The gist of the method:
as §1

Series [3] has as its system Mus musculus. Briefly: Antitumor activity against mouse Ehrlich Ascitic tumor xenografted in BALB/c mouse assessed as reduction in paw edema at 30 mg/kg, ip administered every 3 days for 15 days measured on day 12 and day 15 by plethysmograph analysis. Type of series: functional, organism-based. On the set-up: dose 30 mg/kg. The gist of the method: (§2)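 Ehrlich tumor cells collected from ascitic fluid and counted by Trypan blue exclusion, viability above 90%. Cells diluted in 0.9% PBS to […]. Injected sub-plantar into right hind paw of Balb/C mice (20–35 g), 2.5 × 10⁶ viable cells. Compound given ip every 3 days over 15 days, vehicle 0.9% saline, 5-fluorouracil 10 mg/kg as positive control. Paw volume measured by plethysmometer every 3 days until sacrifice on day 15.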

The subject of series [4] is Mus musculus. Briefly: Antitumor activity against mouse Ehrlich Ascitic tumor xenografted in BALB/c mouse assessed as reduction of tumor volume in paw at 30 mg/kg, ip administered every 3 days for 15 days measured on day 9 by plethysmograph analysis. Type of series: functional, organism-based. On the set-up: dose 30 mg/kg. Summed up: as §2
For series [5], the system named is Mus musculus. Kind of series: Acute toxicity in BALB/c mouse at 30 mg/kg, ip. Format: organism-based. On the set-up: dose 30 mg/kg, route intraperitoneal. The settings on record: in vivo.
Series [6] has as its system Mus musculus. Kind of series: Antiinflammatory activity in mouse Ehrlich Ascitic tumor xenografted BALB/c mouse assessed as reduction in paw edema at 30 mg/kg, ip administered every 3 days for 15 days by plethysmograph analysis. Type of series: functional, organism-based. On the set-up: dose 30 mg/kg. Summed up: as §2

Calls of active or inactive are those of the source. No cut-off for these calls is given here.

Turning to `O=c1[nH]cc(F)c(=O)[nH]1`, the result with Mus musculus [1] was Active.
For `O=C(NN=C1CCCC1)c1cc2c([nH]c3ccccc32)c(-c2ccccc2Cl)n1`, the IC50 in the series with NCI-H460 was 13.8 µM; in the series with OVCAR, 11.2 µM; with K562 it was > 100 µM; in the series on 786-0 it was 11.7 µM; in series [2], 15 µM; in the series on MCF7, 7.37 µM. Moreover, the IC50 is 20.1 µM with HT-29 and 11.7 µM in the series with UACC-62.
For the compound `COc1ccc(/C=N/NC(=O)c2cc3c([nH]c4ccccc43)c(-c3ccccc3)n2)cc1`, the IC50 in the series with NCI-H460 is 59.4 µM; in the series with OVCAR, 10 µM; in the series on K562 it was 14.6 µM; in the series on 786-0 it was > 100 µM; in [2], 59.4 µM; in the series on MCF7, 11 µM. Moreover, the figures for the IC50 in the series on HT-29 and with UACC-62 were 38.5 µM and 65.6 µM, respectively.
As for `CN(C)c1ccc(/C=N/NC(=O)c2cc3c([nH]c4ccccc43)c(-c3cccc([N+](=O)[O-])c3)n2)cc1`, the IC50 in the series on NCI-H460 was 2.11 µM; with OVCAR it was 0.19 µM; in the series with K562, 0.24 µM; in the series on 786-0 it was 0.04 µM; in [2], 4.18 µM; with MCF7 it was 0.63 µM. Moreover, the IC50 came to 9.8 µM in the series with HT-29 and 1.34 µM in the series on UACC-62. Besides, the result in the series on Mus musculus [3], with Mus musculus [4], in the series with Mus musculus [1] and in the series on Mus musculus [6] was Active. Moreover, the Activity result in the series with Mus musculus [5] is on record as “Non-toxic”.
Take `O=C(N/N=C/c1ccc([N+](=O)[O-])cc1)c1cc2c([nH]c3ccccc32)c(-c2ccc(O)cc2)n1`: the IC50 in the series on NCI-H460 was > 100 µM; with OVCAR, 51 µM; with K562, 3.73 µM; in the series on 786-0, 9.58 µM; in series [2], 12.8 µM; in the series on MCF7, 12.3 µM. Besides, the concentration for half-maximal inhibition (IC50) in the series with HT-29 amounted to 3.87 µM; in the series with UACC-62 it was 4.46 µM.
Consider `COc1ccc(-c2nc(C(=O)N/N=C/c3ccccc3Cl)cc3c4ccccc4n(C)c23)cc1`, for which the IC50 was > 100 µM in the series on NCI-H460; > 100 µM in the series on OVCAR; > 100 µM with K562; > 100 µM in the series with 786-0; > 100 µM in [2]; 14 µM with MCF7. The IC50 in the series with HT-29 and in the series with UACC-62 was > 100 µM throughout.
`O=C(NN=C1CCCCC1)c1cc2c([nH]c3ccccc32)c(-c2ccccc2Cl)n1`: the IC50 with NCI-H460 is 54.1 µM; in the series on OVCAR it was 20.8 µM; in the series with K562 it was > 100 µM; in the series on 786-0, 24.5 µM; in [2], 18.3 µM; in the series on MCF7, 6.19 µM. The IC50 amounted to 40.4 µM in the series with HT-29 and 21.6 µM in the series with UACC-62.
